TCR CD3 inh: human TCR-CD3 binding inhibition; TAMRA-labeled TCR probe fluorescence, biochemical; inhibition, % at 9.4 µM; 360,000 compounds, 0.37% hits; AID 651800; in the data active means inhibition above about 19%;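 further: recombinant mutant TCR 2C K166C tagged with TAMRA read by polarization; 0% = receptor in buffer alone and 100% = receptor with positive control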
HTRA1 inh: HTRA1 (human) protease inhibition | recombinant HTRA1, FP-rhodamine activity-based probe, fluorescence polarization | AID 504803 | inhibition, % at 5.96 µM | 340,000 compounds, 0.5% hits | Q92743; in the data active means inhibition above about 36%;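 further: 0% = enzyme with DMSO and 100% = wells lacking enzyme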
SIAE primary: inhibitors of human sialic acid acetylesterase SIAE | Q9HAT2 | SIAE FP-Rh probe binding, fluorescence polarization | inhibition, % at 9.66 µM | 370,000 compounds, 0.69% hits;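 active means inhibition above a cutoff: mean of compounds within the control limits plus 3 SD of those, cut at about 17% in these data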;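 further: 0% = plate median of compound wells and 100% = probe without SIAE protein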
Target sequence (Q9HAT2 whole entry, looked up): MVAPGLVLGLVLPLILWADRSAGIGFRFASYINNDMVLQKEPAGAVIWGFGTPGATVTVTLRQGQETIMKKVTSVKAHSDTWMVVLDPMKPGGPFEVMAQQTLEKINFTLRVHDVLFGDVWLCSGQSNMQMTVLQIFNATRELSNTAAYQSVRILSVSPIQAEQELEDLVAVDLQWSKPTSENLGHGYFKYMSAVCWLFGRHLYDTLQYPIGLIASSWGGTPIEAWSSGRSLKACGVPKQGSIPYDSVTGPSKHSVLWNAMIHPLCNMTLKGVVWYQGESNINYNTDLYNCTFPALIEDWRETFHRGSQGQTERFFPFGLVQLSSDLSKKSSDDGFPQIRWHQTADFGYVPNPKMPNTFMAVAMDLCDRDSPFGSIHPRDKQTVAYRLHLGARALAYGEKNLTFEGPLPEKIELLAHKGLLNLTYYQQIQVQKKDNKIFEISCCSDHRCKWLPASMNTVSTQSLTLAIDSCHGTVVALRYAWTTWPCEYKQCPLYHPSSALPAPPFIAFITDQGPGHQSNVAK
mABHD4 FP: inhibits mouse alpha/beta hydrolase domain 4; Q8VD66; purified mABHD4, FP-Rh probe fluorescence polarization; inhibition, % at 8.92 µM; 370,000 compounds, 0.54% hits;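 active means inhibition exceeding the mean over every tested compound plus 3 SD, cut at about 30% in these data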;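 further: 0% = plate median of compound wells and 100% = S159A mutant with DMSO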
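Test system: mABHD4 protein | Buffer or medium: HEPES pH 7.0 buffer, 150 mM NaCl, 0.01% Pluronic F-127 | Probe or stimulus: FP-Rh fluorescent activity-based probe, added after compound pre-incubation | Timing: Pre-incubation 45 min, probe exposure 60 min, at 25 °C | Technique: Fluorescence polarization, excitation 525 nm, emission 598 nm, BODIPY TMR filters | Repeats: Single well per compound (singlicate)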
rCAG binder: binds r(CAG) RNA repeats; r(CAG) RNA repeat, TO-PRO-1 dye displacement fluorescence; inhibition, % at 3 µM; 370,000 compounds, 1.3% hits;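 active means inhibition above the plate cutoff, the mean of all test compounds on that plate plus 3 SD, cut at about 35% in these data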;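 further: 0% = DMSO alone and 100% = 100 µM mitoxantrone as full dye displacement; higher means more dye released from RNA so lower well fluorescence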
rCAG bind conf: r(CAG) RNA repeat binding, confirmation; shares compounds with rCAG binder; TO-PRO-1 dye displacement fluorescence; inhibition, % at 3 µM; 4,300 compounds, 70% hits; AID 652065;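 active means inhibition above a per-plate cutoff, the mean inhibition of sample wells plus 3 SD, cut at about 35% in these data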;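 further: loss of TO-PRO-1 fluorescence as compound displaces dye from 1x1 AA loop RNA; 0% = DMSO only wells and 100% = 100 µM mitoxantrone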
DNA CAG counter: disrupts DNA CAG TO-PRO-1 complex, flagging rCAG hits; shares compounds with rCAG binder; d(CAG) DNA oligo TO-PRO-1 dye displacement, fluorescence; inhibition, % at 3 µM; 4,300 compounds, 94% hits;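 active means inhibition above its plate's cutoff, the mean test-well inhibition plus 3 SD, cut at about 4.8% in these data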;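 further: 0% = DNA dye mix with DMSO and 100% = 100 µM mitoxantrone; hits displace the dye from DNA and so lower well fluorescence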
dCAG dye DR: disrupts DNA CAG TO-PRO-1 complex in dose response; shares compounds with rCAG binder; DNA CAG/GTC duplex TO-PRO-1 dye displacement fluorescence; IC50, µM; 250 compounds, 20% hits; in the data active means IC50 below about 10 µM
* marks the source's active call; other numbers are inactive results; i = inactive; / = no result given. An excerpt weighted towards active compounds, which were near 2.5% of everything screened.

SMILES | TCR CD3 inh | HTRA1 inh | SIAE primary | mABHD4 FP | rCAG binder | rCAG bind conf | DNA CAG counter | others
O=C(COC(=O)C1(c2ccc(Cl)cc2)CCCC1)NCc1ccco1 | -5.6 | -12.3 | -3.5 | -3.9 | -2.1 | / | /
COc1ccc(NS(=O)(=O)c2ccc(NS(=O)(=O)c3cccc(C(=O)O)c3)cc2)cc1 | -4.5 | 13.9 | -4.2 | 2.3 | 12.7 | / | /
Cc1cc(-c2n[nH]c(=S)n2N=Cc2cccc(Oc3ccccc3)c2)n[nH]1 | / | / | 3.6 | 2.6 | 45.7* | 31.2 | 7.9*
O=C(CSCc1ccccc1)NNC(=S)Nc1cccc(Cl)c1Cl | -4.7 | 1.2 | -2.8 | 20.5 | 57.9* | 65.1* | 25.6*
O=C(COC(=O)C1C2CC3OC(=O)C1C3C2)Nc1ccc(Br)cc1 (stereo unspecified) | -4.0 | 7.7 | 0.8 | 0.4 | -4.3 | / | /
CC1=CC(C)(C)Nc2ccccc21 | -3.4 | -1.7 | 4.5 | 6.0 | 3.4 | / | /
CCn1cc(C(=O)NCCC(=O)OC)c(=O)c2cc3c(cc21)OCO3 | -1.4 | 3.0 | 6.8 | -1.1 | -2.8 | / | /
Cc1ccc(S(C)(=O)=O)cc1C(=O)OCC(=O)N1CCCC1=O | -0.8 | 1.3 | 1.8 | -1.4 | 1.5 | / | /
O=C1NC(=O)/C(=C/c2ccccc2OCc2ccccc2)S1 | 6.6 | -51.3 | -19.9 | -31.4 | 67.1* | 60.2* | 15.6*
CC1CCc2c(sc3nc(CN4CCOCC4)nc(NS(=O)(=O)c4cccc([N+](=O)[O-])c4)c23)C1 (stereo unspecified) | -3.1 | 0.0 | -7.9 | -1.3 | 62.1* | 70.8* | 27.7* | dCAG dye DR=i
O=C(O)c1cc(S(=O)(=O)N(Cc2ccccc2)c2ccc(Cl)cc2)ccc1Cl | 5.2 | -13.0 | -8.8 | -10.9 | 54.2* | 43.0* | 9.8*
S=c1[nH]nc(-c2ccncc2)n1/N=C/C(Cl)=C\c1ccccc1 | 2.0 | -0.4 | 4.5 | -10.8 | 39.4* | 31.7 | 9.5*
CCCCCCC(=O)Nc1nc(C)c(-c2csc(Nc3cc(Cl)ccc3C)n2)s1 | 0.4 | -20.2 | 7.2 | 6.4 | 38.5* | 20.4 | 11.1*
COc1ccc([C@@H]2CC=C(C(=O)O)[C@H](c3ccc(Cl)cc3)N2S(=O)(=O)c2ccc(Cl)cc2)cc1 | 1.1 | -12.0 | -4.3 | 2.2 | 59.1* | 74.2* | 37.5*
Cc1ccc(S(=O)(=O)NC(=O)C2(C)CCN2C(=O)CCc2ccc(Cl)cc2Cl)cc1 (stereo unspecified) | 2.9 | / | 2.6 | 3.8 | 51.3* | 33.6 | 6.0*
CCN(CC)S(=O)(=O)c1ccc(O)c(C(=O)OCC(=O)NC23CC4CC(CC(C4)C2)C3)c1 | 1.0 | 1.6 | -2.8 | 10.3 | 23.5 | / | /
CCOc1ccc(N2CC(C(=O)Nc3ccc(S(=O)(=O)Nc4nccs4)cc3)CC2=O)cc1 (stereo unspecified) | -0.7 | 10.2 | -4.4 | 9.7 | 48.6* | 34.4 | 11.6*
CCc1ccc(/C=C/C(=O)C2C(=O)c3ccccc3C2=O)cc1 | 5.7 | -11.0 | -12.7 | -28.6 | 64.4* | 78.6* | 38.7*
CCCn1c(=N)n(CC(=O)c2cccs2)c2ccccc21 | -2.5 | 6.2 | -2.5 | -3.5 | 3.4 | / | /
O=C(Cn1ccnc1)c1ccc(O)c(O)c1 | 9.9 | 2.2 | -0.2 | 0.3 | 1.0 | / | /
C=CCNC(=S)N/N=C/c1ccc(-c2cc(Cl)ccc2Cl)o1 | 2.5 | -0.5 | 1.8 | 4.5 | 7.1 | / | /
Cc1ccc(NC(=S)NNC(=O)CSc2nc3ccccc3c(=O)n2-c2ccc(C)cc2)cc1 | -4.7 | -6.2 | -0.5 | -2.6 | 45.1* | 44.5* | 20.0*
Cc1ccc(SCC(=O)Nc2ccc(S(=O)(=O)Nc3nccs3)cc2)cc1 | 6.5 | -7.7 | -6.5 | -4.7 | 48.7* | 50.2* | 14.6*
COc1cc(C2c3c([nH]c(=O)[nH]c3=O)Nc3ccc4ccccc4c32)cc(OC)c1OC (stereo unspecified) | 1.1 | 6.6 | 13.1 | 0.8 | 42.4* | 30.4 | 10.2*
CN(CC(=O)NCc1cccs1)CC(=O)Nc1ccc(F)c(F)c1F | 9.6 | 4.8 | 0.3 | -1.0 | -3.9 | / | /
SMILES | TCR CD3 inh | HTRA1 inh | SIAE primary | mABHD4 FP | rCAG binder | rCAG bind conf | DNA CAG counter | others
N#Cc1c(NC(=O)/C=C/c2ccco2)sc2c1CCCC2 | 5.7 | -14.4 | -2.9 | -7.9 | 37.9* | 25.7 | 13.6*
Cc1nc2c(C(=O)NCCc3ccccc3Cl)c[nH]n2c(=O)c1Cl | 3.3 | -16.3 | 7.8 | -35.1 | 70.7* | 74.3* | 33.4* | dCAG dye DR=4.48*
COc1ccccc1NC(=O)c1ccc(NS(=O)(=O)c2c(C)noc2C)cc1 | 4.2 | -3.4 | 7.8 | -3.2 | 12.3 | / | /
Cc1ccccc1N1CCN(S(=O)(=O)c2nnc(NC(=O)c3ccco3)s2)CC1 | -0.5 | -16.1 | -17.4 | -4.6 | 43.1* | 71.9* | 25.7* | dCAG dye DR=i
Cc1cc(C)cc(N(CC(=O)Nc2ccc(C)cc2Cl)S(=O)(=O)c2c(C)[nH]c(=O)[nH]c2=O)c1 | -2.1 | 1.5 | -2.4 | -11.2 | 40.4* | 53.6* | 16.7*
Cc1ccc(S(=O)(=O)c2c(C)cc(-c3ccccc3)[nH]c2=O)cc1 | -0.9 | -12.3 | -1.4 | 8.7 | -1.5 | / | /
CC(C)C(NS(=O)(=O)c1cccc2nsnc12)C(=O)Nc1nccs1 (stereo unspecified) | 1.4 | 1.8 | 1.9 | 0.3 | 1.3 | / | /
O=C1CS(=O)(=O)N(Cc2ccc(F)cc2)c2ccccc21 | 1.0 | -10.3 | 7.2 | -19.9 | 41.3* | 7.1 | 4.5*
CCCc1ccc(-c2cc(C(=O)N/N=C/c3ccc([N+](=O)[O-])o3)c3ccccc3n2)cc1 | -2.2 | 10.1 | -2.9 | 10.1 | 44.9* | 36.1* | 19.0*
COC(=O)c1sc2nc(-c3ccco3)ccc2c1N | 5.7 | 7.8 | 10.0 | 20.9 | 50.2* | 22.6 | 11.7*
C=CCOc1ccc(/C=C/C(=O)OCC(=O)NCCCc2ccccc2)cc1 | 9.0 | -4.5 | 1.1 | -4.3 | -7.3 | / | /
O=C(Nc1cc(S(=O)(=O)Nc2ccc(Cl)cc2)ccc1O)c1ccc(S(=O)(=O)N2CCCCCC2)cc1 | 3.8 | -29.2 | -24.9 | 1.8 | 46.7* | 73.4* | 37.7*

Screening results as filed in PubChem BioAssay.
